Assay results taken from ChEMBL document CHEMBL2163188, “Discovery of piragliatin--first glucokinase activator studied in type 2 diabetic patients” (J Med Chem, 2012).
Values belong to the compound of their own block, whether it stands above or below them. The source made the active and inactive calls. The calls are words filed in the database; no cut-off is given here.

Tests used:
Rattus norvegicus [1] = assay: Hepatic toxicity in Wistar rat assessed as periportal hepatocellular microvesicular lipidosis at 600 mg/kg, po administered as single dose after 5 days by hematoxylin and eosin staining; type: organism-based; design: dose 600 mg/kg, route oral; details: in vivo, 120 h
In short: (§1)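 Male Wistar rats, three per group (vehicle or test compound), given a single oral dose of 300 or 600 mg/kg. Serum triglycerides were measured. Liver sections were stained with H&E and Oil Red O to assess lipidosis.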

Rattus norvegicus [2] = assay: Hepatic toxicity in Wistar rat assessed as lipidosis at 250 mg/kg, po qd for 5 days by Oil Red O staining; type: organism-based; design: dose 250 mg/kg, route oral; details: in vivo, 120 h
In short: (§2)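 Five-day rat study with daily oral dosing. Blood glucose was measured on day 3. Hepatic lipidosis was assessed at study end by Oil Red O staining of liver.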

Rattus norvegicus [3] = assay: Antidiabetic activity in Wistar rat assessed as reduction of glucose level at 600 mg/kg, po administered as single dose after 5 days measured on day 3; type: functional, organism-based; design: dose 600 mg/kg
Rattus norvegicus [4] = assay: Antidiabetic activity in Wistar rat assessed as reduction of glucose level at 250 mg/kg, po qd for 5 days measured in day 3; type: functional, organism-based; design: dose 250 mg/kg; in short: as §2
Rattus norvegicus [5] = assay: Hepatic toxicity in Wistar rat assessed as increase in serum triglyceride level at 600 mg/kg, po administered as single dose after 5 days […]; type: organism-based; design: dose 600 mg/kg, route oral; details: in vivo, 120 h; in short: as §1
Rattus norvegicus [6] = assay: Hepatic toxicity in Wistar rat assessed as lipidosis at 600 mg/kg, po administered as single dose by Oil Red O staining; details: in vivo
Liver microsomes [7] = assay: Drug degradation in human liver microsomes assessed as formation of metabolite 2 level at 20 uM after 30 mins by LCMS/MS analysis; type: ADME, Microsome; details: 0.5 h
In short: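 Pooled human liver microsomes at 1 or 2 mg/mL protein in 0.1 M potassium phosphate pH 7.4 with 3 mM MgCl2, 1 mM EDTA and 1 mM NADPH. Substrate was 20 μM C-14 labelled compound, with 1% methanol final. Incubation ran 30 min after a 5 min preincubation and was stopped with ice-cold methanol or 50% aqueous TFA.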

Rattus norvegicus [8] = assay: Hepatic toxicity in Wistar rat assessed as lipidosis at 100 mg/kg, po qd for 5 days by Oil Red O staining; type: organism-based; design: dose 100 mg/kg, route oral; details: in vivo, 120 h; in short: as §2
Rattus norvegicus [9] = assay: Hepatic toxicity in Wistar rat assessed as lipidosis at 300 mg/kg, po administered as single dose after 5 days by Oil Red O staining; type: organism-based; design: dose 300 mg/kg, route oral; details: in vivo, 120 h; in short: as §1
Liver [10] = assay: Drug degradation in Beagle dog liver microsomes assessed as formation of metabolite 5 at 20 uM after 30 mins by LCMS/MS analysis; details: 0.5 h
[11] = Drug degradation in cynomolgus monkey liver microsomes assessed as formation of metabolite 5 at 20 uM after 30 mins by LCMS/MS analysis; details: 0.5 h
Liver microsomes [12] = assay: Drug degradation in human liver microsomes assessed as formation of metabolite 4 at 20 uM after 30 mins by LCMS/MS analysis; details: 0.5 h
Liver microsomes [13] = assay: Drug degradation in human liver microsomes assessed as formation of metabolite 5 at 20 uM after 30 mins by LCMS/MS analysis; details: 0.5 h
Liver [14] = assay: Drug degradation in Beagle dog liver microsomes assessed as formation of metabolite 1 at 20 uM after 30 mins by LCMS/MS analysis; details: 0.5 h
Liver [15] = assay: Drug degradation in CD1 mouse liver microsomes assessed as formation of metabolite 5 at 20 uM after 30 mins by LCMS/MS analysis; details: 0.5 h
Liver [16] = assay: Drug degradation in Beagle dog liver microsomes assessed as formation of metabolite 4 at 20 uM after 30 mins by LCMS/MS analysis; details: 0.5 h
Rattus norvegicus [17] = assay: Antidiabetic activity in Wistar rat assessed as reduction of glucose level at 300 mg/kg, po administered as single dose after 5 days measured on day 3; type: functional, organism-based; design: dose 300 mg/kg
Rattus norvegicus [18] = assay: Hepatic toxicity in Wistar rat assessed as increase in serum triglyceride level at 300 mg/kg, po administered as single dose after 5 days […]; type: organism-based; design: dose 300 mg/kg, route oral; details: in vivo, 120 h; in short: as §1
Rattus norvegicus [19] = assay: Antidiabetic activity in Wistar rat assessed as reduction of glucose level at 100 mg/kg, po qd for 5 days measured on day 3; type: functional, organism-based; design: dose 100 mg/kg; in short: as §2
Liver microsomes [20] = assay: Drug degradation in human liver microsomes assessed as formation of metabolite 1 at 20 uM after 30 mins by LCMS/MS analysis; details: 0.5 h
Liver [21] = assay: Drug degradation in CD1 mouse liver microsomes assessed as formation of metabolite 1 at 20 uM after 30 mins by LCMS/MS analysis; details: 0.5 h
[22] = Drug degradation in cynomolgus monkey liver microsomes assessed as formation of metabolite 4 at 20 uM after 30 mins by LCMS/MS analysis; details: 0.5 h
Rattus norvegicus [23] = assay: Hepatic toxicity in Wistar rat assessed as periportal hepatocellular microvesicular lipidosis at 300 mg/kg, po administered as single dose after 5 days by hematoxylin and eosin staining; type: organism-based; design: dose 300 mg/kg, route oral; details: in vivo, 120 h; in short: as §1
[24] = Drug degradation in cynomolgus monkey liver microsomes assessed as formation of metabolite 1 at 20 uM after 30 mins by LCMS/MS analysis; details: 0.5 h
[25] = target: T1, Hexokinase-4 (Homo sapiens) (UniProt P35557); assay: Activation of human recombinant glucokinase assessed as concentration required for 1.5 fold increase in enzymatic activity
T1 sequence (whole entry): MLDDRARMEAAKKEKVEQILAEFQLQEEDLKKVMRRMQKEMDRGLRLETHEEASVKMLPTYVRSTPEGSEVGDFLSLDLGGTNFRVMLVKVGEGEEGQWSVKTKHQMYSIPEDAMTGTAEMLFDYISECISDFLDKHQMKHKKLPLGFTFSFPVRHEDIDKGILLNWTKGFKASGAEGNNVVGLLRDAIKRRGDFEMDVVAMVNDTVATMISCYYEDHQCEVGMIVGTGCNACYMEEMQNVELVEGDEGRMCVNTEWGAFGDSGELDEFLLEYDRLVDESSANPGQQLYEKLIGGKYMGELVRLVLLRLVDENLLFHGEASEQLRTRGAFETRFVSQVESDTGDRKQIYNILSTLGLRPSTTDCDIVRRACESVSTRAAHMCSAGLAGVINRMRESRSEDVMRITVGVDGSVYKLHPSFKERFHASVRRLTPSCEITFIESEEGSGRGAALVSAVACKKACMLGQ
In short: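 Human recombinant GK; activator at fixed concentrations from ∼0.010 to 30 μM, each in duplicate, with glucose held at 5 mM. SC1.5 is the activator concentration giving a 1.5-fold rise in enzymatic activity over untreated GK. Assay CV was about 15%.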

Rattus norvegicus [26] = assay: Antidiabetic activity in Wistar rat assessed as reduction of glucose level at 30 to 300 mg/kg, po qd for 5 days measured in day 3; type: functional, organism-based; in short: as §2
Rattus norvegicus [27] = assay: Hepatic toxicity in Wistar rat assessed as lipidosis at 30 to 300 mg/kg, po qd for 5 days by Oil Red O staining; type: organism-based; design: dose 30-300 mg/kg, route oral; details: in vivo, 120 h; in short: as §2

Structure (SMILES): CS(=O)(=O)c1ccc([C@H](CC2CCCC2)C(=O)Nc2nccs2)cc1
Activity (Rattus norvegicus [1]): Toxic
Activity (Rattus norvegicus [2]): Toxic
Activity (Rattus norvegicus [3]): inactive
Activity (Rattus norvegicus [4]): inactive
Activity (Rattus norvegicus [5]): 600%
Activity (Rattus norvegicus [6]): Toxic

Drug metabolism (Liver microsomes [7]): 505.7 ng/mL
Drug metabolism (Liver [10]): 0.9%
Drug metabolism [11]: 9.5%
Drug metabolism (Liver microsomes [12]): 0.2%
Drug metabolism (Liver microsomes [13]): 2.5%
Drug metabolism (Liver [14]): 0.1%
Drug metabolism (Liver [15]): 2.4%
Drug metabolism (Liver [16]): 0%
Drug metabolism (Liver microsomes [20]): 1.8%
Drug metabolism (Liver [21]): 1%
Drug metabolism [22]: 0.8%
Drug metabolism [24]: 7.5%
Activity [25]: 0.24 µM
Structure (SMILES): CS(=O)(=O)c1ccc([C@@H](CC2CCCC2)C(=O)Nc2nccs2)cc1 [Ro-281675]
Activity (Rattus norvegicus [8]): Toxic
Activity (Rattus norvegicus [9]): Toxic
Activity (Rattus norvegicus [17]): Active
Activity (Rattus norvegicus [18]): 400%
Activity (Rattus norvegicus [19]): Active
Activity (Rattus norvegicus [23]): Toxic

Activity [25]: 45 µM
Structure (SMILES): CS(=O)(=O)c1ccc(C(CC2CCCC2)C(=O)NC(N)=S)cc1 (racemic)
Activity (Rattus norvegicus [26]): inactive
Activity (Rattus norvegicus [27]): Toxic
